Data set [1] is described as follows: melting temperature; fluorescence melt of hairpins on a sequencing array, two-state fit, raised by 9.35 °C to match UV melts. The conditions noted are these: sodium 0.088 M. The essentials: (§1)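 To match UV melts, fitted temperatures were raised by 9.35 °C. These fits were bootstrapped two-state models that gave melting temperature and folding enthalpy, combined by inverse variance over four replicates. The input was normalised Cy3 fluorescence of library hairpins with annealed Cy3 and quencher oligos on a sequenced MiSeq flow cell, imaged in 50 mM Na-HEPES pH 8.0, 25 mM NaCl in 2.5 °C steps up to 60 °C.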

The nature of data set [2]: folding enthalpy; higher = less favourable; fluorescence melt of hairpins on a sequencing array, two-state fit. The settings on record: sodium 0.088 M. The essentials:
as §1

The values that follow come from the array DNA melting data of Ke et al. (doi:10.1101/2024.01.08.574731).

As for GTACGACGAAAGTCCTAC (((.(((....))).))), the Tm in data set [1] turned out to be 31.9 °C. In addition, the folding enthalpy in data set [2] was -13.2 kcal/mol.

For the sequence GTACGAGCGAAAGCTTAC (((..(((....)))))), the Tm in data set [1] was determined as 22.6 °C. Further, the folding enthalpy in data set [2] was -8.2 kcal/mol.

Consider GTACGAGGAAACTTGTGC (.((.((....)).)).), for which the Tm in data set [1] was 33 °C. Also, the folding enthalpy in data set [2] is -16.8 kcal/mol.

Regarding GTACGCCGAAAGGCCTAC (((.(((....))).))), in data set [1], the Tm came to 39.2 °C. For the same sequence, in data set [2], the folding enthalpy is -10.9 kcal/mol.

As to GTACGCCGAAAGGCTTAC (((.(((....))).))), in data set [1], the Tm turned out to be 46.3 °C. Besides, the folding enthalpy in data set [2] was -21.5 kcal/mol.

Consider GTACGCGAAAGCGGCTAC ((((((....)))..))), for which the Tm in data set [1] was found to be 42.1 °C. For the same sequence, in data set [2], the folding enthalpy is -10.4 kcal/mol.

For GTACGCGAAAGCGGTAC ((((((....))).))), the Tm in data set [1] is 56.5 °C. For the same sequence, the folding enthalpy in data set [2] was -16.6 kcal/mol.

In the case of GTACGCGAAAGCGTTAC ((((((....))).))), the Tm in data set [1] was determined as 46.8 °C. The folding enthalpy in data set [2] was -11 kcal/mol.

Take GTACGCGAAAGCGTTTAC ((((((....)))..))): the Tm in data set [1] was determined as 29.1 °C. Besides, in data set [2], the folding enthalpy is -7.31 kcal/mol.

As to GTACGCGCGAAAGCGTAC (((..(((....)))))), in data set [1], the Tm came to 61.3 °C. The folding enthalpy in data set [2] is -20.2 kcal/mol.

For the sequence GTACGCGGAAACGTGTGC (.((.((....)).)).), the Tm in data set [1] amounted to 46.2 °C. The folding enthalpy in data set [2] is -20.8 kcal/mol.

For GTACGGGGAAACCCACAC ((..(((....)))..)), the Tm in data set [1] came out at 30.4 °C. For the same sequence, the folding enthalpy in data set [2] is -16.3 kcal/mol.

With GTACGGGGAAACTCGTAC (((((.(....).))))), the Tm in data set [1] turned out to be 50.7 °C. In data set [2], the folding enthalpy is -35.4 kcal/mol.

Take GTACGTCGAAAGACCTAC (((.(((....))).))): the Tm in data set [1] is 34.3 °C. The folding enthalpy in data set [2] is -13.6 kcal/mol.

As for GTACGTCGAAAGACTTAC (((.(((....))).))), the Tm in data set [1] came out at 39.3 °C. For the same sequence, the folding enthalpy in data set [2] was -25.7 kcal/mol.

For the sequence GTACGTGCGAAAGCATAC (((..(((....)))))), the Tm in data set [1] was found to be 26.4 °C. Also, in data set [2], the folding enthalpy was -10.3 kcal/mol.

For GTACGTGGAAACACGCAC ((.((((....)))).)), the Tm in data set [1] stood at 47.3 °C. In addition, in data set [2], the folding enthalpy was -17.2 kcal/mol.

For the sequence GTACTAGGAAACTAGCAC ((.((((....)))).)), in data set [1], the Tm came out at 32.2 °C. Further, in data set [2], the folding enthalpy was -22.1 kcal/mol.

Take GTACTCGAAAGAGAGTAC ((((((....)))..))): the Tm in data set [1] was found to be 46.8 °C. Also, in data set [2], the folding enthalpy was -29.4 kcal/mol.

With GTACTCGAAAGAGATAC ((((((....))).))), in data set [1], the Tm came to 34.5 °C. The folding enthalpy in data set [2] was -18 kcal/mol.

In the case of GTACTCGAAAGAGGCTAC ((((((....)))..))), the Tm in data set [1] was 37.4 °C. In addition, the folding enthalpy in data set [2] was -14.3 kcal/mol.

For GTACTCGAAAGAGGTAC ((((((....))).))), the Tm in data set [1] came to 42.7 °C. Besides, the folding enthalpy in data set [2] is -21.1 kcal/mol.

As to GTACTCGAAAGAGTAC ((((((....)))))), the Tm in data set [1] is 61 °C. The folding enthalpy in data set [2] is -36.2 kcal/mol.

Turning to GTACTCGAAAGAGTCTAC ((((((....)))..))), the Tm in data set [1] amounted to 35.5 °C. Moreover, the folding enthalpy in data set [2] is -14.6 kcal/mol.

Regarding GTACTCGGAAACGAGTGC (.(((((....))))).), the Tm in data set [1] was found to be 54.5 °C. For the same sequence, in data set [2], the folding enthalpy was -41 kcal/mol.

Take GTACTGCGAAAGCACTAC (((.(((....))).))): in data set [1], the Tm turned out to be 28.8 °C. In addition, the folding enthalpy in data set [2] was -14.8 kcal/mol.

GTACTGGGAAACCAGCAC ((.((((....)))).)): the Tm in data set [1] was 42.3 °C. The folding enthalpy in data set [2] is -20.4 kcal/mol.

For GTACTTCCGAAAGGATAC (((..(((....)))))), the Tm in data set [1] stood at 24.9 °C. For the same sequence, the folding enthalpy in data set [2] was -10.3 kcal/mol.

Regarding GTACTTGGAAACAAGTAC (((((((....))))))), the Tm in data set [1] is 56 °C. Moreover, the folding enthalpy in data set [2] is -33.5 kcal/mol.

For GTAGAACGAAAGTTATAC (((.(((....))).))), the Tm in data set [1] stood at 44.1 °C. The folding enthalpy in data set [2] was -33.9 kcal/mol.
